Laboratory results from ChEMBL document CHEMBL1275502, “Establishing in vitro-in vivo correlations for Aspergillus fumigatus: the challenge of azoles versus echinocandins” (2008).
Values after ≈ are worked out from the molar mass of the structure shown. Active and inactive are the calls of the source. The rule behind the calls is not given here.

Key:
Aspergillus fumigatus [1] = test: Antimicrobial activity against Aspergillus fumigatus isolate DK by Etest method; type: functional
How it was run: (§1)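 Etest on RPMI 1640-2% glucose agar plates, run per the manufacturer's recommendations. Caspofungin Etest end point read after 2 days of incubation.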

Aspergillus fumigatus [2] = test: Antimicrobial activity against Aspergillus fumigatus isolate A29 by Etest method; type: functional
Aspergillus fumigatus [3] = test: Antimicrobial activity against Aspergillus fumigatus isolate AT assessed as partial growth inhibition by microdilution method; type: functional, organism-based
How it was run: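 Broth microdilution MEC by EUCAST and CLSI methods (one lab used a modified EUCAST inoculum of 5 × 10⁴ cells/ml). Plates inoculated with spores and incubated at 35°C for 24 to 48 h. MEC taken as the lowest concentration giving aberrant growth, read by light microscopy.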

Aspergillus fumigatus [4] = test: Antimicrobial activity against Aspergillus fumigatus isolate AT assessed as amount of galactose in the alkali-insoluble fraction at 0.04 ug/ml; type: functional
How it was run: (§2)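 Mycelia pretreated by culture with 0.04 μg/ml caspofungin. Cell wall boiled twice in Tris-EDTA-SDS-mercaptoethanol, then alkali-fractionated twice (1 M NaOH/0.05 M NaBH₄, 70°C). Alkali-insoluble fraction (100 μg) digested overnight at 37°C with recombinant endo-β(1,3)-glucanase LamA in pH 6.0 acetate buffer. Read by HPAEC and reducing-sugar assay; hexoses by GC with meso-inositol internal standard. Pretreated values are means of two samples.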

Aspergillus fumigatus [5] = test: Ratio of FKS1 expression in Aspergillus fumigatus isolate AT to PMA1 expression in Aspergillus fumigatus ATCC 13073 at 0.25 ug/ml by RT-PCR; type: functional
How it was run: (§3)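 Strains grown 24 h at 37°C with shaking (150 rpm) in RPMI 1640, with and without 0.25 μg/ml caspofungin. FKS1 transcript measured by real-time PCR, normalised to housekeeping genes (BTU, PMA1). Reported as the expression ratio of AT isolate to each reference strain.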

Aspergillus fumigatus [6] = test: Antimicrobial activity against Aspergillus fumigatus isolate AT assessed as amount of glucose in the alkali-insoluble fraction at 0.04 ug/ml; type: functional; how it was run: as §2
Aspergillus fumigatus [7] = test: Antimicrobial activity against Aspergillus fumigatus isolate AT assessed as amount of mannose in the alkali-insoluble fraction at 0.04 ug/ml; type: functional; how it was run: as §2
Aspergillus fumigatus [8] = test: Antimicrobial activity against Aspergillus fumigatus isolate AT assessed as FKS1 expression by RT-PCR relative to control; type: functional, organism-based; how it was run: as §3
Aspergillus fumigatus [9] = test: Antimicrobial activity against Aspergillus fumigatus isolate DK infected in NMRI mouse assessed as survival rate at 2.25 mg/kg, ip; type: functional; conditions: route intraperitoneal
How it was run: (§4)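 NMRI mice (26 to 30 g) immunosuppressed with cyclophosphamide i.p., 200 mg/kg day −3 and 100 mg/kg day 0. Challenged i.v. on day 0 with 1.5 × 10⁵ CFU in groups of 10 to 13. Dosed in 0.25 ml on days 1 to 4 and 7 to 10: caspofungin i.p., posaconazole orally, or glucose i.p. as control. Scored daily. Survivors killed day 11. AT isolate run in two experiments.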

Aspergillus fumigatus [10] = test: Antimicrobial activity against Aspergillus fumigatus isolate AT infected in NMRI mouse assessed as reduction in galactomannan index relative to control; type: functional, organism-based
How it was run: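 Mice (NMRI) immunosuppressed with cyclophosphamide i.p. (200 mg/kg day −3, 100 mg/kg day 0). Challenged i.v. on day 0 with 1.5 × 10⁵ CFU. Treated on days 1–4 and 7–10 with caspofungin i.p. 2.25 mg/kg, posaconazole orally 5 or 20 mg/kg, or glucose i.p. (controls). Serum galactomannan index measured by Platelia ELISA on day 11 in survivors.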

Aspergillus fumigatus [11] = test: Antimicrobial activity against Aspergillus fumigatus isolate AT assessed as amount of beta-(1,3)-glucan at 0.04 ug/ml; type: functional; how it was run: as §2
Aspergillus fumigatus [12] = test: Ratio of FKS1 expression in Aspergillus fumigatus isolate AT to PMA1 expression in Aspergillus fumigatus 293 at 0.25 ug/ml by RT-PCR; type: functional; how it was run: as §3
Aspergillus fumigatus [13] = test: Ratio of FKS1 expression in Aspergillus fumigatus isolate AT to BTU expression in Aspergillus fumigatus ATCC 13073 at 0.25 ug/ml by RT-PCR; type: functional; how it was run: as §3
Aspergillus fumigatus [14] = test: Ratio of FKS1 expression in Aspergillus fumigatus isolate AT to BTU expression in Aspergillus fumigatus 293 at 0.25 ug/ml by RT-PCR; type: functional; how it was run: as §3
Aspergillus fumigatus [15] = test: Antimicrobial activity against Aspergillus fumigatus isolate AT infected in NMRI mouse assessed as survival rate at 2.25 mg/kg, ip; type: functional; conditions: route intraperitoneal; how it was run: as §4
Aspergillus fumigatus [16] = test: Antimicrobial activity against Aspergillus fumigatus isolate DK by microdilution method; type: functional; conditions: read-out: MEC
How it was run: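 Broth microdilution by the EUCAST method for spore-forming moulds (C. krusei ATCC 6258 control), also a modified EUCAST version with 5 × 10⁴ cells/ml inoculum. Spore-inoculated plates incubated at 35°C for 24 to 48 h, read visually and spectrophotometrically. Azole MIC = lowest dilution giving no growth, ignoring single surface colonies. Echinocandin MEC = lowest concentration giving aberrant growth.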

Aspergillus fumigatus [17] = test: Antimicrobial activity against Aspergillus fumigatus isolate AT by Etest method; type: functional, organism-based; how it was run: as §1
Aspergillus fumigatus [18] = test: Antimicrobial activity against Aspergillus fumigatus isolate DK infected in NMRI mouse assessed as survival rate at 5 mg/kg, po; type: functional; how it was run: as §4
Aspergillus fumigatus [19] = test: Antimicrobial activity against Aspergillus fumigatus isolate AT infected in NMRI mouse assessed as survival rate at 5 mg/kg, po; type: functional; how it was run: as §4
Aspergillus fumigatus [20] = test: Antimicrobial activity against Aspergillus fumigatus isolate AT infected in NMRI mouse assessed as survival rate at 20 mg/kg, po; type: functional; how it was run: as §4
Aspergillus fumigatus [21] = test: Antimicrobial activity against Aspergillus fumigatus isolate DK infected in NMRI mouse assessed as survival rate at 20 mg/kg, po; type: functional; how it was run: as §4

## CC[C@H](C)C[C@H](C)CCCCCCCCC(=O)N[C@H]1C[C@@H](O)[C@@H](NCCN)NC(=O)[C@@H]2[C@@H](O)CCN2C(=O)[C@H]([C@H](O)CCN)NC(=O)[C@H]([C@H](O)[C@@H](O)c2ccc(O)cc2)NC(=O)[C@@H]2C[C@@H](O)CN2C(=O)[C@H]([C@@H](C)O)NC1=O [CASPOFUNGIN]
Aspergillus fumigatus [1]
  Activity: 0.125 µg/mL
Aspergillus fumigatus [2]
  MIC: 0.094 µg/mL (≈ 0.086 µM)
Aspergillus fumigatus [2]; in the assay text read “by microdilution method” for “by Etest method”, read-out: MEC
  minimal effective concentration: 0.04 µg/mL
Aspergillus fumigatus [3]
  Activity: Active
Aspergillus fumigatus [4]
  Activity: 16%
Aspergillus fumigatus [5]
  Ratio: 3.5
Aspergillus fumigatus [6]
  Activity: 74%
Aspergillus fumigatus [7]
  Activity: 10%
Aspergillus fumigatus [8]
  Activity: inactive
Aspergillus fumigatus [9]
  survival at 2.25 mg/kg: 100%
Aspergillus fumigatus [10]
  Activity: Active
Aspergillus fumigatus [11]
  Activity: 81%
Aspergillus fumigatus [12]
  Ratio: 2.9
Aspergillus fumigatus [13]
  Ratio: 3.41
Aspergillus fumigatus [14]
  Ratio: 2.78
Aspergillus fumigatus [15]
  survival at 2.25 mg/kg: 25%
Aspergillus fumigatus [16]
  minimal effective concentration: 0.25 µg/mL
Aspergillus fumigatus [17]
  Activity: inactive

## CC[C@@H]([C@H](C)O)n1ncn(-c2ccc(N3CCN(c4ccc(OC[C@@H]5CO[C@@](Cn6cncn6)(c6ccc(F)cc6F)C5)cc4)CC3)cc2)c1=O [POSACONAZOLE]
Aspergillus fumigatus [18]
  survival at 5 mg/kg: 16.7%
Aspergillus fumigatus [19]
  survival at 5 mg/kg: 70%
Aspergillus fumigatus [20]
  survival at 20 mg/kg: 75%
Aspergillus fumigatus [21]
  survival at 20 mg/kg: 25%
